Measurements published in publication PMC9804109 (Current Research in Pharmacology and Drug Discovery, 2022).

Key:
[1] = system: melanoma cells; conditions: ref Le Gal et al., 2015; cited from earlier work
[2] = system: V79 lung fibroblasts; conditions: ref Grosicka-Maciąg et al., 2011; cited from earlier work
[3] = system: LN-229 cells; experiment: MitoSOX flow cytometry of mitochondrial ROS, LN-229; format: cell-based, human; conditions: cytochrome c reductase inhibitor as control
In short: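 Cells trypsinised, washed and suspended in HBSS at 1 × 10^6 cells/mL, then exposed to test compound (0.2 or 1 mM) in HBSS for 2 h. Stained with 5 μM MitoSOX for 20 min at 37 °C and read by flow cytometry in the red channel. Antimycin A served as the ROS-promoting control. Mean channel fluorescence ± SEM, n = 3; two-way ANOVA with Bonferroni post-test vs untreated.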

[4] = system: trypsin; conditions: previous HPLC conditions; ref Akhmadishina et al., 2018; cited from earlier work

## CC(=O)N[C@@H](CS)C(=O)O [N-acetylcysteine (NAC), N-acetylcysteine]
[1]
  elevation of GSH/GSSG ratio: ~3.8 times
[2]
  increase of both GSH and GSSG levels: up to 2 times

## Cc1c(C)c2c(c(C)c1O)CCC(C)(C(=O)O)O2 (centres unmarked) [Trolox]
[1]
  elevation of GSH/GSSG ratio: ca. 2.5 times

## CCCCCC[C@H]1C(=O)O[C@H](C)[C@H](NC(=O)c2cccc(NC=O)c2O)C(=O)O[C@@H](C)[C@@H]1OC(=O)CC(C)C [antimycin A]
[3]
  effect on mitochondrial ROS (MitoSOX): lack of ROS-promoting effect

## YRFK-NH2
[4]
  half-time of cleavage by trypsin: 6 h
